Experiment [1] in a line: Inhibition of bacterial beta-lactamase OXA-48 expressed in Escherichia coli strain BL21Star(DE3)pRARE using nitrocefin as substrate. Set-up: species or system Bacteria. The method in brief:
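OXA-48 carried its native signal peptide and was purified from the periplasm. The assay ran at 25 °C in 100 mM sodium phosphate pH 7.0 with 50 mM NaHCO3 and 0.2 mg/mL BSA, against 25 μM nitrocefin. Velocities were taken from the linear range. IC50 came from a nonlinear fit of response versus log inhibitor concentration, with bottom and top fixed from controls.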

The nature of experiment [2]: Binding affinity to bacterial His-tagged beta-lactamase OXA-48 expressed in Escherichia coli strain BL21Star(DE3)pRARE by surface plasmon resonance assay. Set-up: species or system Bacteria. A digest of the protocol: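 His-tagged OXA-48 amine-coupled to a CM5 chip to around 5000 RU (enzyme at 25 μg/mL in 10 mM MES pH 5.5). Ten dilutions from 400 μM to 10.5 μM were injected for 30 s with 60 s dissociation (300 s for kinetic binders). Sensorgrams were double-referenced. Kd came from a steady-state model with Rmax fixed via a positive control.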

SMILES strings stand for the structures.

What is called IC50 is the concentration that inhibits the measured activity by half. Low values mean greater potency, high ones weaker potency. By pIC50 is commonly meant the negative decadic logarithm of the IC50, by convention in mol/L. High values mean a small IC50, low ones a large IC50. What is called Kd is a measure of binding affinity in units of concentration. A higher Kd goes with lower affinity. In experiment [1], `CS(=O)(=O)c1cccc(-c2cccc(C(=O)O)c2)c1` yielded an IC50 of 120 µM and a negative-log IC50 (pIC50) of 3.91. In experiment [2], this molecule showed a Kd of 150 µM.
In the same order, the values of `Cc1ccccc1-c1cccc(C(=O)O)c1` are 90 µM, 4.05 and 170 µM.
In the same order, the values of `Cc1nc(N)ncc1-c1cccc(C(=O)O)c1` are 350 µM, 3.46 and 113 µM.
For `Nc1ccc(-c2cccc(C(=O)O)c2)cn1`, in that order: 170 µM, 3.76 and 130 µM.
With `O=C(O)c1cccc(-c2ccccc2F)c1`, in experiment [1], half-maximal inhibition (IC50) required 130 µM and the pIC50 came out at 3.89. The same molecule showed a Kd in experiment [2] of 170 µM.
Regarding `O=C(O)c1cccc(-c2ccc(F)cc2)c1`, in experiment [1], the IC50 turned out to be 360 µM and the pIC50 is 3.45. In experiment [2], this molecule displayed a Kd of 312 µM.
In experiment [1], `CN(C)c1ccc(-c2cccc(C(=O)O)c2)cc1` came in with a concentration for half-maximal inhibition (IC50) of 390 µM and a pIC50 of 3.41. In addition, in experiment [2], the Kd turned out to be 220 µM.
In the same order, the values of `O=C(O)c1cccc(-c2cccc(O)c2)c1` are 110 µM, 3.97 and 110 µM.
In the same order, the values of `CC(=O)c1ccc(-c2cccc(C(=O)O)c2)cc1` are 380 µM, 3.42 and 280 µM.
For `COc1ccccc1-c1cccc(C(=O)O)c1`, in that order: 250 µM, 3.6 and 123 µM.
Regarding `NCCc1ccc(-c2cccc(C(=O)O)c2)cc1`, in experiment [1], the IC50 was 1000 µM and the pIC50 is given as 2.98. The molecule also showed a Kd in experiment [2] of 970 µM.
In the same order, the values of `CS(=O)(=O)Nc1ccc(-c2cccc(C(=O)O)c2)cc1` are 370 µM, 3.43 and 100 µM.
In the same order, the values of `CC(=O)NCCc1ccc(-c2cccc(C(=O)O)c2)cc1` are 520 µM, 3.28 and 190 µM.
With `O=C(O)c1cccc(-c2ccc(-c3nnn[nH]3)cc2)c1`, in experiment [1], the 50% inhibitory concentration (IC50) came to 36 µM and the pIC50 came out at 4.48. Also, the Kd in experiment [2] stood at 70 µM.
In the same order, the values of `CS(=O)(=O)c1ccc(-c2cccc(C(=O)O)c2)cc1` are 380 µM, 3.42 and 361 µM.
For `NC(=O)c1ccc(-c2cccc(C(=O)O)c2)cc1`, in that order: 180 µM, 3.73 and 200 to 350 µM.
Consider `CC(=O)Nc1cccc(-c2cc(C(=O)O)cc(-c3cccc(NC(C)=O)c3)c2)c1`, for which, in experiment [1], the IC50 amounted to 2.9 µM and the pIC50 was found to be 5.53. The same molecule returned a Kd in experiment [2] of 20 to 30 µM.
With `CC(=O)Nc1cccc(-c2cccc(C(=O)O)c2)c1`, in experiment [1], the IC50 was determined as 35 µM and the pIC50 amounted to 4.45. Also, the affinity in experiment [2], expressed as Kd, was 100 µM.
In experiment [1], `O=C(O)c1cccc(-c2cnc(-n3ccnc3)nc2)c1` displayed an IC50 of 1300 µM and a pIC50 of 2.89. The same molecule displayed a Kd in experiment [2] of 1000 to 1160 µM.
In the same order, the values of `CC(=O)OCc1cccc(-c2cccc(C(=O)O)c2)c1` are 250 µM, 3.6 and 140 to 181 µM.
For `CS(=O)(=O)NCc1ccc(-c2cccc(C(=O)O)c2)cc1`, in that order: 450 µM, 3.35 and 240 µM.
In experiment [1], `Cc1cccc(-c2cccc(C(=O)O)c2)c1` displayed an IC50 of 170 µM and a pIC50 of 3.78. Besides, the Kd in experiment [2] was found to be 300 µM.
For `CC(=O)Nc1ccc(-c2cc(C(=O)O)cc(-c3ccc(NC(C)=O)cc3)c2)cc1`, in that order: 48 µM, 4.32 and 70 µM.
For `Nc1ccc(-c2cccc(C(=O)O)c2)cc1`, in that order: 330 µM, 3.48 and 330 µM.
In the same order, the values of `O=C(O)c1cccc(-c2ccccn2)c1` are 35 µM, 4.46 and 159 µM.
In experiment [1], `O=C(O)c1cccc(-c2ccc3cccnc3c2)c1` yielded an IC50 of 240 µM and a pIC50 of 3.61. In experiment [2], the Kd was found to be 160 µM.
On to `O=C(O)c1cccc(-c2cccc(F)c2)c1`, for which, in experiment [1], half-maximal inhibition (IC50) required 130 µM and the pIC50 stood at 3.88. In experiment [2], the Kd turned out to be 240 µM.
In the same order, the values of `O=C(O)c1cc(-c2ccc3ncccc3c2)cc(-c2ccc3ncccc3c2)c1` are 110 µM, 3.94 and 70 µM.
In the same order, the values of `COC(=O)c1cccc(-c2cccc(C(=O)O)c2)c1` are 260 µM, 3.59 and 144 µM.
For `NC(=O)c1cccc(-c2cccc(C(=O)O)c2)c1`, in that order: 260 µM, 3.58 and 220 µM.
As to `CC(=O)NCCc1cccc(-c2cccc(C(=O)O)c2)c1`, in experiment [1], inhibition was half-maximal at 230 µM (IC50) and the pIC50 was 3.64. In experiment [2], this molecule yielded a dissociation constant Kd of 170 µM.
In the case of `CC(=O)Nc1ccc(-c2cccc(C(=O)O)c2)cc1`, in experiment [1], the IC50 was 450 µM and the pIC50 is listed as 3.35. Also, the Kd in experiment [2] was determined as 290 µM.
In the same order, the values of `O=C(O)c1cccc(-c2cccc(-c3nnn[nH]3)c2)c1` are 60 µM, 4.24 and 70 µM.
For `NCCc1cccc(-c2cccc(C(=O)O)c2)c1`, in that order: 110 µM, 3.95 and 300 µM.
In the same order, the values of `CC(=O)Nc1cccc(-c2cc(C(=O)O)cc(-c3ccncc3)c2)c1` are 100 µM, 3.99 and 70 µM.
In experiment [1], `COC(=O)c1ccccc1-c1cccc(C(=O)O)c1` returned an IC50 of 210 µM and a pIC50 of 3.69. The molecule also came in with a Kd in experiment [2] of 200 µM.
In the case of `Cn1cccc1-c1cccc(C(=O)O)c1`, in experiment [1], it took 500 µM to reach half-maximal inhibition (IC50) and the pIC50 is given as 3.3. This molecule gave a Kd in experiment [2] of 590 µM.
In the same order, the values of `O=C(O)c1cccc(-c2cncs2)c1` are 800 µM, 3.09 and 900 µM.
For `O=C(O)c1cccc(-c2ccccc2O)c1`, in that order: 50 µM, 4.3 and 175 µM.
In the same order, the values of `COc1cccc(-c2cccc(C(=O)O)c2)c1` are 360 µM, 3.44 and 226 µM.
As for `CC(=O)NCc1cccc(-c2cccc(C(=O)O)c2)c1`, in experiment [1], half-maximal inhibition (IC50) was put at 130 µM and the pIC50 is 3.89. In addition, binding in experiment [2] was characterised by a dissociation constant (Kd) of 130 µM.
In experiment [1], `COc1ccc(-c2cccc(C(=O)O)c2)cc1` came in with an IC50 of 150 µM and a pIC50 of 3.82. The molecule further registered a Kd in experiment [2] of 250 µM.
In the same order, the values of `CC(=O)Nc1cccc(-c2cc(C(=O)O)cc(-c3ccc4ncccc4c3)c2)c1` are 2.9 µM, 5.54 and 49 to 60 µM.
In experiment [1], `O=C(O)c1cccc(-c2cccc(CO)c2)c1` registered an IC50 of 900 µM and a pIC50 of 3.04. The Kd in experiment [2] was found to be 230 µM.
For `NCc1cccc(-c2cccc(C(=O)O)c2)c1`, in that order: 600 µM, 3.22 and 800 µM.
For `CS(=O)(=O)NCc1cccc(-c2cccc(C(=O)O)c2)c1`, in that order: 110 µM, 3.96 and 110 µM.
Regarding `O=C(O)c1cccc(-c2ccc(O)cc2)c1`, in experiment [1], the IC50 worked out at 470 µM and the pIC50 turned out to be 3.33. This molecule showed a Kd in experiment [2] of 170 µM.
For `CS(=O)(=O)NCCc1cccc(-c2cccc(C(=O)O)c2)c1`, in that order: 370 µM, 3.43 and 200 µM.
In the same order, the values of `O=C(O)c1cccc(-c2ccc3ccccc3c2)c1` are 110 µM, 3.98 and 400 µM.
In experiment [1], `O=C(O)c1cccc(-c2ccc(NS(=O)(=O)c3ccccc3)cc2)c1` came in with a concentration for half-maximal inhibition (IC50) of 60 µM and a negative-log IC50 (pIC50) of 4.25. Also, the affinity in experiment [2], expressed as Kd, was 210 µM.
In the same order, the values of `O=C(O)c1cccc(-c2cncnc2)c1` are 800 µM, 3.1 and 900 µM.
In experiment [1], `NCc1ccc(-c2cccc(C(=O)O)c2)cc1` gave an IC50 of 1400 µM and a pIC50 of 2.85. In experiment [2], this molecule yielded a Kd of 550 µM.
For `CSc1ccc(-c2cccc(C(=O)O)c2)cc1`, in experiment [1], the IC50 turned out to be 400 µM and the pIC50 came out at 3.4. This molecule also displayed a Kd in experiment [2] of 1000 µM.
For `O=C(O)c1cccc(-c2ccc3[nH]ccc3c2)c1`, in that order: 310 µM, 3.51 and 400 µM.

The record behind these values is ChEMBL document CHEMBL4145487, “A focused fragment library targeting the antibiotic resistance enzyme - Oxacillinase-48: Synthesis, structural evaluation and inhibitor design” (Eur J Med Chem, 2018).
